Screening data (PubChem BioAssay)
KCNK9 block: KCNK9 potassium channel inhibitors, primary screen, HEK293 cells, thallium flux; 310,000 compounds, 1.2% hits; Potassium channel subfamily K member 9 (Homo sapiens), Q9NPC2; B-score at 10 µM; FluxOR thallium flux fluorescence; hits give low values;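 active = ratio B-score over 3 SD below the library mean, with starting fluorescence within 5 SD of its mean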;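 also: negative B-score means less thallium flux so channel inhibition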
Target sequence (Q9NPC2 whole entry, looked up): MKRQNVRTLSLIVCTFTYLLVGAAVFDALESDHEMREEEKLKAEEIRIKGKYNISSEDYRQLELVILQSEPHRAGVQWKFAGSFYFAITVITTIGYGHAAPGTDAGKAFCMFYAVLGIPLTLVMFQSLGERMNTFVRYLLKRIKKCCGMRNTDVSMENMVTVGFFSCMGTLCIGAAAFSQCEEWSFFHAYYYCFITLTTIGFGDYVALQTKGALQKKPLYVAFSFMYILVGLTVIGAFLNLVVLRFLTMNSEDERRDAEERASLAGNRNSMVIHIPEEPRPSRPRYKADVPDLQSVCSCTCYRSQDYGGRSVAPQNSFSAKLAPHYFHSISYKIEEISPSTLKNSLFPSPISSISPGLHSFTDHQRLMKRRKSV
KCNK3 inh: human KCNK3 channel inhibitors, primary screen, CHO cells, FluxOR thallium flux, B-score. 340,000 compounds, 0.84% hits. B-score at 10 µM. FluxOR fluorescence; hits give low values;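 active = B-score under library mean minus 4 SD, starting fluorescence ratio at most library mean plus 5 SD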;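 also: more negative B-score means stronger inhibition of thallium flux through KCNK3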
KCNQ1 inh: inhibitors of human KCNQ1 channel, primary screen, cell-based, thallium flux, high-throughput; CHO-K1 KCNQ1, FluxOR thallium flux fluorescence; hits give high values; B-score at 10 µM; 310,000 compounds, 1.3% hits; AID 2642, 2010;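 active = compounds whose thallium flux B-score, printed positive for inhibition, exceeds three library SD while starting fluorescence stays within three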;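 also: channel opened by potassium depolarization with thallium stimulus after 20 min compound exposure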
hERG rescue: hERG rescue from dofetilide block, primary screen, cell-based, CHO-hERG, FluxOR thallium flux, dofetilide IC70. AID 1511, 2009. 310,000 compounds, 0.51% hits. Voltage-gated inwardly rectifying potassium channel KCNH2 (Homo sapiens), Q12809. dofetilide IC70 present. activation (rescue from dofetilide block), less the hit threshold, % at 10 µM;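 active = activation above the mean of controls blocked by dofetilide plus 5 SD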;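 also: thallium influx through hERG after potassium depolarization seen as dye fluorescence rise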
Kir21 block: inhibitors of mouse Kir2.1 inward-rectifier potassium channel; Inward rectifier potassium channel 2 (Mus musculus), P35561; 310,000 compounds, 0.85% hits; HEK293-Kir2.1, FluxOR thallium flux fluorescence; hits give low values; AID 1672, 2009; B-score at 10 µM;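 active = fluorescence ratio B-score at or below minus 3 SD of library scores, with starting-brightness B-score within 2 SD, cut at about -4.2 in these data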;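 also: channel flux triggered by added potassium and thallium sulfate stimulus; B-score of peak minus minimum fluorescence over baseline after thallium stimulus; more negative B-score means stronger Kir2.1 block with less thallium influx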
KCNQ1 act: potentiators or activators of KCNQ1 channel, primary screen, cell-based, thallium flux, high-throughput. 310,000 compounds, 0.35% hits. CHO-K1 KCNQ1, thallium flux FluxOR fluorescence; hits give high values. Potassium voltage-gated channel subfamily KQT member 1 (Homo sapiens), P51787. AID 2648, 2010. B-score at 10 µM;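 active = fluorescence ratio B-score, a plate-corrected score, at least three library SD, with initial intensity B-score within 5 SD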
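Assay system: stable KCNQ1 CHO-K1 line; medium: assay buffer, equal DMSO in all wells; timing: 90 min dye loading and 20 min compound exposure, both at room temperature; technique: kinetic FluxOR thallium fluorescence, 10-s 1-Hz baseline, 110-s post-stimulus read; read-out basis: B score of baseline-normalized fluorescence ratio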
An asterisk follows results filed as active; i = inactive; · = no result given. An excerpt weighted towards active compounds, which were near 3.7% of everything screened.

SMILES	KCNK9 block	KCNK3 inh	KCNQ1 inh	hERG rescue	Kir21 block	KCNQ1 act
COc1ccccc1CCNC(=O)c1ccc2nc[nH]c2c1	i	i	i	-9	0.16	i
Cn1c2ccc(F)cc2c2nnc(SCC(=O)Nc3cccc(O)c3)nc21	i	i	i	5.2*	1.2	i
Cc1cccc(NC(=S)NNC(=O)c2cc3c(s2)CCC(C)C3)c1C (stereo unspecified)	i	i	i	-12	1.3	11*
CCCN(CCC)C(=O)CCS(=O)(=O)c1cccc2nsnc12	i	i	i	-2	-4.5*	i
CC(=O)C1CCC2C3CC=C4CC(SC(=N)N)CCC4(C)C3CCC12C (stereo unspecified)	·	-9.2*	·	·	·	·
Cc1ccc(C(=O)N2CCCC(C(=O)c3cc(F)ccc3F)C2)s1 (stereo unspecified)	i	i	i	-8	-5*	i
COc1cccc(C(C[N+](=O)[O-])c2c(C)[nH]n(-c3ccccc3)c2=O)c1 (stereo unspecified)	i	i	8*	-22	-13*	i
COc1ccc(C2c3ccc(O)cc3Oc3ncn4nc(-c5cccnc5)nc4c32)cc1OC (stereo unspecified)	i	i	i	-6	0.72	i
O=C(NC(=S)Nc1cccc(Cl)c1N1CCCCC1)c1ccco1	i	i	i	3	0.41	16*
NS(=O)(=O)c1ccc(CCNC/C=C/c2ccccc2)cc1	i	i	i	-2	0.58	i
COc1ccccc1N(CC(=O)NCCSCc1ccco1)S(=O)(=O)c1ccccc1	i	i	i	-9	-2.4	i
Oc1ccccc1-c1nc2c3ccccc3c3ccccc3c2[nH]1	i	i	6*	-3	0.23	i
CCCCn1c(N)c(C(=S)NC(=O)CC(C)(C)C)c(=O)n(C)c1=O	i	i	i	25*	0	18*
O=C(CCC(=O)N1CCOc2ccccc21)NCCCN1CCN(Cc2ccccc2)CC1	i	i	i	-6	0.18	i
S=C1NCCc2ccc(Cl)cc2C1c1ccccc1 (stereo unspecified)	·	-10*	·	·	·	·
CCN1CC(c2ccccc2)C(c2ccc(Cl)cc2)=N1 (stereo unspecified)	-7*	i	i	-3	-1.5	i
Cc1c(Cl)cccc1Nc1nc(N)nc(CSC(=S)N2CCOCC2)n1	i	i	i	-9	-0.73	i
Cc1ccc(CC(=O)Nc2cc(C)on2)cc1	i	i	i	-4	0.06	i
Cc1ccc(NC(=O)c2ccccc2OCc2c(C)noc2C)cc1S(=O)(=O)N(C)C	·	i	·	·	·	·
COc1cccc(C(=O)NNC(=O)C(=O)Nc2ccc(C)c(Cl)c2)c1	i	i	i	31*	-0.02	35*
C=CCn1c(=O)c(C(=O)NCc2ccc(Cl)cc2)c(O)c2ccccc21	i	i	7*	-9	-0.97	i
O=C(O)C(Cc1ccccc1)N1C(=O)/C(=C/c2cccs2)SC1=S (stereo unspecified)	·	i	·	·	·	·
CCOC(=O)c1ccc(NC(=O)C2CC(O)CN2S(=O)(=O)c2ccc(C)cc2)cc1 (stereo unspecified)	·	i	·	·	·	·
COc1ccc(CN(C(=O)c2oc3ccccc3c2C)C2CCS(=O)(=O)C2)cc1OC (stereo unspecified)	·	i	·	·	·	·
O=C(CCn1cccn1)Nc1ccc(-c2ccno2)cc1	i	i	i	-11	0.98	i
SMILES	KCNK9 block	KCNK3 inh	KCNQ1 inh	hERG rescue	Kir21 block	KCNQ1 act
O=[N+]([O-])c1cc2c(c(CSc3nnc(Nc4ccccc4)s3)c1)OCOC2	i	i	i	-9	0.24	i
COc1ccc(N(CC(=O)NC2CC3CCC2C3)S(=O)(=O)c2ccc(C)cc2)cc1OC (stereo unspecified)	i	i	i	-9	1.4	i
CCOC(=O)C1=NN(c2ccccc2)C2=NC(C)=C(C(=O)OC)C(c3cccs3)N12 (stereo unspecified)	i	i	i	-10	0.75	i
O=C(NCc1ccccc1)c1sc(=S)n2c1[nH]c(=O)c1ccccc12	i	i	7*	-16	-1.9	i
COc1ccc(Br)cc1/C=C/C(=O)Nc1ccc2ccccc2c1	i	i	i	-10	0.24	i
O=C1C2=C(CCCC2)C(=O)N1c1cccc(OCCBr)c1	i	i	i	-8	0	i
Cc1ccc(C)c(S(=O)(=O)NCCC(=O)N2CCCC(C(N)=O)C2)c1 (stereo unspecified)	·	i	·	·	·	·
CC(=O)OCC(=O)C1CCC2C3CC=C4CC(O)CCC4(C)C3CCC12C (stereo unspecified)	·	i	·	·	·	·
Cc1c2ccccc2cc[n+]1CCCS(=O)(=O)[O-]	i	i	i	-10	0.3	i
CC(=C/c1ccccc1)/C=N/NC(=O)c1nnn(-c2nonc2N)c1CN1CCC(C)CC1	i	i	i	-10	-1.8	i
O=C(CCCC(=O)Nc1cccc(Br)c1)N/N=C/c1cc([N+](=O)[O-])ccc1O	i	i	7*	-9	-2.7	i
C(C#CCCCCCCCCC[n+]1ccccc1)#CCCCCCCCCC[n+]1ccccc1	i	i	i	-17	-15*	i
CCOc1ccc(-c2nn(-c3ccccc3)cc2/C=C2\SC(=S)N(Cc3ccco3)C2=O)cc1	i	i	i	-8	-2.2	i
Cc1cccc(NC(=O)CN2C(=O)S/C(=C\c3ccc(-c4cccc(C(=O)O)c4C)o3)C2=O)c1	i	i	i	21*	-0.5	i
CCCCNc1c(-c2cccc(-c3cc(C(C)=O)cs3)c2)nc2ccc(C)cn12	i	i	6*	-40	1.6	i
O=C(Cn1nnc2ccccc21)N/N=C\C=C\c1ccccc1	i	i	i	6.7*	0.09	i
COc1ccc(C(=O)NC(=S)N2CCC(C)CC2)cc1Br	i	i	i	15*	-2	27*
O=C(NCCCn1ccnc1)c1ccc(C(F)(F)F)cc1	i	i	i	-14	0.55	i
O=C(NC(=S)N(CC1CCC1)CC1CCCO1)c1cccc([N+](=O)[O-])c1 (stereo unspecified)	i	i	i	7.9*	0.37	16*
COc1ccc(N2C(=O)CSC2c2ccccc2F)c(OC)c1 (stereo unspecified)	i	i	i	-4	-1.4	i
O=c1c2ccccc2[nH]c(=S)n1C1CCCCC1	i	i	i	9.3*	0.68	9*
CCOC(=O)c1c(C)n(-c2ccc(C)cc2)c2ccc(OCC(O)CNCC3CCCO3)cc12 (stereo unspecified)	i	i	7*	-42	-3.1	i
O=C(COC(=O)c1ccc2ncsc2c1)Nc1ccccc1Cl	·	i	·	·	·	·
CC(C)(C)C(=O)CC(=O)Nc1ccc(Cl)c(N)c1	i	i	i	4.9*	0.02	i
